Data on 4 compounds can be found in ChEMBL document CHEMBL1155849, “Cadinane sesquiterpenes from the leaves of Eupatorium adenophorum” (J Nat Prod, 2008).

Holding throughout (format): functional, cell-based
For one assay, the system named is HCT-8. The experiment in a line: Cytotoxicity against human HCT8 cells by MTT assay. The method, boiled down:
(§1)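 Cell proliferation was read out by MTT. The lines were HCT-8 (colon), Bel-7402 (hepatoma) and A2780 (ovarian), all of human origin. Values are reported as IC50.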
A general note: Tetrazolium dyes change colour on reduction, which living cells bring about.

In another assay the test system is Bel-7402. The experiment in a line: Cytotoxicity against human Bel7402 cells by MTT assay. The method, boiled down:
as §1

The subject of the next assay is A2780. As to the kind of experiment: Cytotoxicity against human A2780 cells by MTT assay. The procedure, abridged: as §1

As to `CC1=C[C@H]2[C@@H](CC1)[C@H](C)C[C@H](O)[C@@]2(O)C(C)C`, the values for the IC50 in the assay on HCT-8, in the assay with Bel-7402 and in the assay on A2780 were 2 µM, 1.7 µM and 1.7 µM, respectively.
Consider `CC1=C[C@@H]2C3=C(C)COO[C@@]3(O)C[C@@H](C)[C@@H]2CC1=O`, for which the half-maximal inhibitory concentration (IC50) in the assay on HCT-8, in the assay with Bel-7402 and in the assay on A2780 was over 5 µM throughout.
As to `CC1=C[C@@H]2C3=C(C)C(=O)O[C@H]3C[C@@H](C)[C@@H]2CC1=O`, the IC50 in the assay on HCT-8, in the assay on Bel-7402 and in the assay on A2780 was over 5 µM in each case.
Take `CC1=C[C@@H]2C3=C(C)C(=O)O[C@]3([C@@]34C[C@@H](C)[C@@H]5CC(=O)C(C)=C[C@@H]5C3=C(C)C(=O)O4)C[C@@H](C)[C@@H]2CC1=O`: the half-inhibitory concentration (IC50) in the assay with HCT-8, in the assay on Bel-7402 and in the assay with A2780 was over 5 µM each time.
